# ATG4B inh: inhibitors of human ATG4B cysteine protease | inhibition, % at 8.33 µM | 0.51% of 340,000 active | AID 504462 | ATG4B cleavage of LC3-PLA2, NBD-HPC fluorescence, 1 h | Q9Y4P1; in the data active means inhibition above about 40%
# Dynein cargo inh: blocks dynein driven cargo transport along microtubules. AID 1381. 3617.4 mouse cells, GR-EGFP nuclear translocation imaging; test concentration mostly 20 µM; stimulated with dexamethasone, 1 µM; stronger effect = lower value. 0.47% of 220,000 active. z-score, hits read low;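 active means plate z-score of nuclear minus cytoplasmic receptor signal below a set negative limit, without overly bright fluorescence or cell loss, cut at about -3.5 in these data, passing the limit was not always enough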;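 further: z-score of nuclear minus cytoplasmic ring GR-EGFP intensity difference per well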
#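 Schedule: 48 h induction, then 1 h compound, then 30 min agonist, 37 °C. Buffer or medium: tetracycline-free induction medium containing charcoal-stripped FBS. Reagent: 1.0 µM final dexamethasone stimulus. Evaluation: nuclear versus cytoplasmic GR-EGFP signal, averaged per well. Signal: high-content fluorescence imaging after fixation.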
# B2AR ag: human beta-2 adrenergic receptor agonism by FAP; 0.43% of 340,000 active; P07550; Am2.2-beta2AR cells, FAP receptor internalization, flow cytometry; response, % (no concentration beside the values);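 active means response above a set limit, near 3 SD of response in nonfluorescent compounds, cut at about 42% in these data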
# MEKK2mut PB1 HTS: signal of MEK5 binding to mutant human MEKK2 PB1 domain. bead flow cytometry, Alexa488-MEK5 binding to MEKK2 mutant. percent response, % at 10 µM. 0.35% of 290,000 active. AID 1530; in the data active means percent response above about 24%, passing the limit was not always enough
# MEKK3 PB1 HTS: MEKK3-MEK5 PB1 interaction, increase or decrease | bead-based flow cytometry, Alexa488-MEK5 binding to MEKK3; actives lie on both sides; 0 = blocked by unlabeled MEK5, 100 = vehicle | Q99759 | binding response (% of control), % at 10 µM | 1.4% of 290,000 active | AID 1529;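 active means binding response more than 3 SD above or below the average of its plate-row segment, actives on both sides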;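 further: Alexa488 bead fluorescence after subtracting the streptavidin-only scavenger bead signal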
# Target sequence (Q99759 whole entry, looked up): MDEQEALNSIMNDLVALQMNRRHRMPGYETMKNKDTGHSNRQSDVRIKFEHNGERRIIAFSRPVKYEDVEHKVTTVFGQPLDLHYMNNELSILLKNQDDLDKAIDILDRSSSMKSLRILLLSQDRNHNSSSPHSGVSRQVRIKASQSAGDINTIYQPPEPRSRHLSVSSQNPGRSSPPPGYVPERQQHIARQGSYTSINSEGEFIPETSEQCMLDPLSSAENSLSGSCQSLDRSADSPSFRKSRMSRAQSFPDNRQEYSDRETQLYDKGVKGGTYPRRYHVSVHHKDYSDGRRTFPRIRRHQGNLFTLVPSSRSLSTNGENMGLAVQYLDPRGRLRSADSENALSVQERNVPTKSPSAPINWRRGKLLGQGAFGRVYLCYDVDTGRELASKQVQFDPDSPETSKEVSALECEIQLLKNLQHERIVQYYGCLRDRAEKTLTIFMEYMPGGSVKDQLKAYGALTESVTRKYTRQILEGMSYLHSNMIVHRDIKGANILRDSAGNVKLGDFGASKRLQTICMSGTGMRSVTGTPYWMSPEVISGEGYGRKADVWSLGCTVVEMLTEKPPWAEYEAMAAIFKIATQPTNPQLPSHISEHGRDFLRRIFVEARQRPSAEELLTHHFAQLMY
# MEKK2 WT-MEK5: raises or lowers MEK5 binding to wildtype human MEKK2 PB1 domain; binding response (% of control), % at 10 µM; Q9Y2U5; 1.1% of 290,000 active; bead flow cytometry, Alexa488-MEK5 binding to MEKK2 WT; actives lie on both sides; in the data active means binding response below about 67% or above about 130%
# MEKK2wt confirm: raises or lowers MEK5 binding to wildtype human MEKK2, retest; 2.4% of 5,900 active; binding response (% of control), % at 10 µM; shares compounds with MEKK3 PB1 HTS; bead flow cytometry, Alexa488-MEK5 binding to MEKK2 WT; actives lie on both sides; AID 1892; in the data active means binding response below about 16% or above about 210%; inactive means in between
# MEKK2mut confirm: signal of MEK5 binding to mutant human MEKK2, retest. AID 1893. shares compounds with MEKK3 PB1 HTS. 2% of 5,900 active. bead flow cytometry, Alexa488-MEK5 binding to MEKK2 mutant. percent response, % at 10 µM; in the data active means percent response mostly above about 71%, no sharp cut-off; inactive means mostly below about 38%;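 further: higher means compound restores mutant binding toward wildtype level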
# MEKK3 confirm: confirmation of inhibitors of MEK5 binding to human MEKK3; bead flow cytometry, Alexa488-MEK5 binding to MEKK3; stronger effect = lower value; binding response (% of control), % at 10 µM; shares compounds with MEKK3 PB1 HTS; 1.8% of 5,900 active; AID 1894;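 active means binding response below 72% of control, or above a set upper limit, though filed actives all read lower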;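 further: 100% = DMSO only wells and 0% = binding blocked by excess unlabeled MEK5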
# * marks the source's active call; other numbers are inactive results; . = no result given; [ ] = another dose, or the depositor's remark. This is a sample that favours compounds with a hit; in the whole collection about 2.9% have one here.
SMILES,ATG4B inh,Dynein cargo inh,B2AR ag,MEKK2mut PB1 HTS,MEKK3 PB1 HTS,MEKK2 WT-MEK5,MEKK2wt confirm,MEKK2mut confirm,MEKK3 confirm
Cc1cc(C)c[n+](-c2[nH]c(=O)sc2/C=N/NC([S-])=Nc2ccccc2)c1,-2,-0.14,-16,1,136*,109,98,-6,97
Cc1cc(C(=O)N2CCN(c3ccccc3Cl)CC2)c(C)o1,7,.,6,.,.,.,.,.,.
CCOc1cc(/C=C/C(=O)OCC(=O)NCc2ccco2)cc(Cl)c1OC,2,.,5,.,.,.,.,.,.
CCSC1=N/C(=C\c2ccccc2)C(=O)N1c1ccc(OC)cc1,-3,-0.1,2,-13,74*[inhibitor],70,100,1,107
Cc1ccc(N(CN2C(=O)NC(C)(C)C2=O)CN2C(=O)NC(C)(C)C2=O)cc1,-11,0.88,5,-16,2.0*[inhibitor],2.0*[inhibitor],101,-4,99
CC(C)(C)Nc1nc(Oc2ccc(=O)[nH]n2)nc(N2CCOCC2)n1,6,0.32,3,-2,75*[inhibitor],88,104,0,101
O=C1[C@@H]2[C@@H]3C[C@@H]([C@H]4ON=C(c5ccc(Cl)cc5Cl)[C@@H]34)[C@@H]2C(=O)N1C1CCCCC1,-7,-0.25,-4,3,144*,106,96,-5,98
COc1ccc(C(=O)N/C(=C\c2cc(OC)c(OC)cc2[N+](=O)[O-])C(=O)NCC(=O)O)cc1,12,-0.081,-5,-2,104,98,.,.,.
CC(C)COc1ccc(C(=O)Nc2ccc(NC(=O)c3ccco3)cc2)cc1,4,.,-5,-4,106,98,.,.,.
Cc1ccccc1N1C(S)=C(C#N)C(=O)NC1c1ccco1 (stereo not drawn),3,-0.25,5,-53,93,97,.,.,.
COc1ccc2c(c1)C1NC(=S)NC(C)(O2)C1C(=O)Nc1ccc(Cl)cc1 (stereo not drawn),0,0.36,2,-1,120,100,.,.,.
Cn1c(-c2ccccc2)cnc1N,3,-0.75,8,3,103,108,.,.,.
Cc1ccc(OCCCCN2CCc3ccccc3C2)c(C)c1,12,.,-6,18,116,139*,104,0,99
COc1ccc(CN2CCN(C(=O)C3CCN(S(=O)(=O)c4cccs4)CC3)CC2)c(OC)c1OC,-9,0.089,-3,-47,1.0*[inhibitor],1.0*[inhibitor],103,4,102
O=C(CSc1nnc(-c2ccccc2)o1)c1ccc2c(c1)OCCO2,-3,-0.67,4,-15,80*[inhibitor],85,109,6,103
O=C(O)c1ccc2[nH]c3c(c2c1)CSCC3,-1,-0.32,6,2,97,98,.,.,.
CC(NC(=O)c1ccccc1F)c1nnc(SCC(=O)NC2CCCC2)n1C (stereo not drawn),-1,.,6,-7,93,93,.,.,.
Cc1ccc(SCC(=O)Nc2ccc(N3CCN(C)CC3)c(F)c2)c(C)c1,0,-0.44,-1,1,97,109,.,.,.
Cc1cccc(N2CCN(C(=S)Nc3ccc4nc(N5CCN(C)CC5)cc(C)c4c3)CC2)c1C,-4,0.48,.,-39,30*[inhibitor],47*[inhibitor],94,-20,75
C[N+]1(CCC(=O)c2ccccc2)CCCCC1,-3,-0.11,-1,-13,2.0*[inhibitor],2.0*[inhibitor],117,11,114
Cc1cccc(NC(=O)Cn2ccn(-c3ccc4c(c3)OCCO4)c(=O)c2=O)c1,0,.,3,.,.,.,.,.,.
CCOC(=O)c1c(C)[nH]c(C)c1C(=O)CSc1nc2ccccc2n1CC,0,0.65,-4,0,135*,102,102,-3,100
Cc1c(NC(=O)c2ccccc2N)cccc1C(=O)O,-14,1.7,-2,0,98,98,.,.,.
CC(C)(C)C(=O)Cn1ncc(N2CCCC2)c(Br)c1=O,0,-0.48,-10,-1,96,95,.,.,.
COC(=O)c1cccc(-n2c(=O)n(Cc3ccccc3)c(=O)c3[nH]cnc32)c1C,1,.,-1,5,106,103,.,.,.
SMILES,ATG4B inh,Dynein cargo inh,B2AR ag,MEKK2mut PB1 HTS,MEKK3 PB1 HTS,MEKK2 WT-MEK5,MEKK2wt confirm,MEKK2mut confirm,MEKK3 confirm
COc1ccc(C2/C=C\CN(C(=O)NC34CC5CC(CC(C5)C3)C4)CC(=O)N2Cc2ccc(F)cc2)cc1 (stereo not drawn),-9,0.5,0,2,123,147*,96,-1,102
O=C(Nc1cc(Cl)cc(Cl)c1)c1cccc(OC(F)F)c1,2,0.3,0,39,109,172*,106,5,104
Nc1ccc(OCCCc2c(N)nc(N)nc2N)cc1,9,-0.99,-7,8,82*[inhibitor],110,120,13,95
COc1ccc2[nH]c3c(N4CCc5ccccc5C4)ncnc3c2c1,26,1.3,42,47,127,189*,130,15,103
CCCCN1CNC(=S)N(Cc2ccccc2)C1,-8,-0.05,-5,0,130*,105,97,-7,102
O=C(/C=C/c1ccccc1)Nc1cc(S(=O)(=O)N2CCOCC2)ccc1N1CCCC1,-3,-0.71,1,1,142*,106,100,-2,102
Cc1nn(C)cc1-c1cc(C(=O)O)c2ccccc2n1,-5,-0.84,-1,-3,65*[inhibitor],23*[inhibitor],95,-3,97
Cc1ccc(S(=O)(=O)N2CCC(C(=O)NNC(=O)c3ccccc3)CC2)cc1,-9,0.13,11,-2,106,104,.,.,.
O=C(CSc1nnc(SCc2ccccc2Cl)s1)N/N=C/c1ccc(C(=O)O)cc1,19,0.84,2,9,101,103,.,.,.
CCC[C@@H](O)c1cc2cc(OC)c(OC)cc2c(=O)o1,1,.,4,.,.,.,.,.,.
COc1ccccc1N1CCN(C(=O)CSc2nnc3c4ccccc4nc(Cc4ccccc4)n23)CC1,.,1.4,.,-7,97,99,.,.,.

# Compound activity (PubChem)
